Results published in ChEMBL document CHEMBL1137333, “Synthesis, radiosynthesis, and biological evaluation of carbon-11 labeled 2beta-carbomethoxy-3beta-(3'-((Z)-2-haloethenyl)phenyl)nortropanes: candidate radioligands for in vivo imaging of the serotonin transporter with positron emission tomography” (J Med Chem, 2006).

Columns and labels:
Cynomolgus monkey [1] = assay: Uptake in anesthetized cynomolgus monkey midbrain after 105.0 mins; assay type: ADME, organism-based; details: in vivo, 1.75 h
In short: (§1)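 Baseline microPET scan (P4 scanner) of anesthetized cynomolgus monkeys after injection of the carbon-11 labelled nortropane tracer. Two baseline studies were run per tracer. Radioactivity was followed over time in regional brain time-activity curves.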

Cynomolgus monkey [2] = assay: Uptake in anesthetized cynomolgus monkey midbrain after 27.5 mins; assay type: ADME, organism-based; details: in vivo; in short: as §1
Cynomolgus monkey [3] = assay: Ratio of uptake in occipital to cerebellum of anesthetized cynomolgus monkey after 65 mins; assay type: ADME, organism-based; details: in vivo
In short: (§2)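 Baseline microPET (Concorde P4) in anesthetized cynomolgus monkey after injection of the [11C]-labelled tracer. Regional time-activity curves were taken, and each region's uptake was divided by cerebellum uptake (low-SERT reference) at 65, 85 and 105 min postinjection.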

Cynomolgus monkey [4] = assay: Uptake in anesthetized cynomolgus monkey caudate after 0.5 mins; assay type: ADME, organism-based, Caudate nucleus; details: in vivo
In short: (§3)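 Baseline microPET (Concorde P4) regional brain time-activity curves in anesthetized cynomolgus monkey following injection of the [11C]-labelled tracer, with radioactivity followed over the scan.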

Cynomolgus monkey [5] = assay: Uptake in anesthetized cynomolgus monkey occipital after 12.5 mins; assay type: ADME, organism-based, Macaca mulatta, Occipital cortex; details: rhesus monkey, in vivo; in short: as §1
Cynomolgus monkey [6] = assay: Uptake in anesthetized cynomolgus monkey putamen after 35.0 mins; assay type: ADME, organism-based; details: in vivo
In short: (§4)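 Baseline microPET (Concorde P4) scan in anesthetized cynomolgus monkeys after injection of the carbon-11 labeled tracer, with no chase drug. Regional brain time-activity curves were followed over the scan. Tracer radiochemical purity and specific activity were determined by analytical HPLC at the time of injection.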

Cynomolgus monkey [7] = assay: Uptake in anesthetized cynomolgus monkey occipital after 65.0 mins; assay type: ADME, organism-based, Macaca mulatta, Occipital cortex; details: rhesus monkey, in vivo; in short: as §1
Cynomolgus monkey [8] = assay: Uptake in anesthetized cynomolgus monkey cerebellum after 45.0 mins; assay type: ADME, organism-based; details: in vivo, 0.75 h; in short: as §3
Cynomolgus monkey [9] = assay: Ratio of uptake in caudate to cerebellum of anesthetized cynomolgus monkey after 65 mins; assay type: ADME, organism-based; details: in vivo; in short: as §2
Cynomolgus monkey [10] = assay: Uptake in anesthetized cynomolgus monkey midbrain after 15.5 mins; assay type: ADME, organism-based; details: in vivo; in short: as §1
Cynomolgus monkey [11] = assay: Uptake in anesthetized cynomolgus monkey frontal after 27.5 mins; assay type: ADME, organism-based, Frontal cortex; details: in vivo; in short: as §1
Cynomolgus monkey [12] = assay: Uptake in anesthetized cynomolgus monkey occipital after 2.5 mins; assay type: ADME, organism-based, Macaca mulatta, Occipital cortex; details: rhesus monkey, in vivo; in short: as §1
Cynomolgus monkey [13] = assay: Uptake in anesthetized cynomolgus monkey cerebellum after 35.0 mins; assay type: ADME, organism-based, Macaca mulatta; details: rhesus monkey, in vivo; in short: as §3
Cynomolgus monkey [14] = assay: Uptake in anesthetized cynomolgus monkey putamen after 1.5 mins; assay type: ADME, organism-based; details: in vivo, 0.025 h; in short: as §4
Cynomolgus monkey [15] = assay: Uptake in anesthetized cynomolgus monkey frontal after 4.5 mins; assay type: ADME, organism-based, Frontal cortex; details: in vivo, 0.075 h; in short: as §1
Cynomolgus monkey [16] = assay: Uptake in anesthetized cynomolgus monkey caudate after 115.0 mins; assay type: ADME, organism-based, Caudate nucleus; details: in vivo; in short: as §3
Cynomolgus monkey [17] = assay: Ratio of uptake in medulla to cerebellum of anesthetized cynomolgus monkey after 65 mins; assay type: ADME, organism-based; details: in vivo; in short: as §2
Cynomolgus monkey [18] = assay: Uptake in anesthetized cynomolgus monkey pons after 18.5 mins; assay type: ADME, organism-based; details: in vivo; in short: as §4
Cynomolgus monkey [19] = assay: Ratio of uptake in putamen to cerebellum of anesthetized cynomolgus monkey after 105 mins; assay type: ADME, organism-based; details: in vivo, 1.75 h; in short: as §2
Cynomolgus monkey [20] = assay: Uptake in anesthetized cynomolgus monkey pons after 15.5 mins; assay type: ADME, organism-based; details: in vivo; in short: as §4
Cynomolgus monkey [21] = assay: Uptake in anesthetized cynomolgus monkey cerebellum after 1.5 mins; assay type: ADME, organism-based; details: in vivo, 0.025 h; in short: as §3
Cynomolgus monkey [22] = assay: Uptake in anesthetized cynomolgus monkey caudate after 9.5 mins; assay type: ADME, organism-based, Caudate nucleus; details: in vivo; in short: as §3
Cynomolgus monkey [23] = assay: Uptake in anesthetized cynomolgus monkey cerebellum after 2.5 mins; assay type: ADME, organism-based, Macaca mulatta; details: rhesus monkey, in vivo; in short: as §3
Cynomolgus monkey [24] = assay: Uptake in anesthetized cynomolgus monkey putamen after 75.0 mins; assay type: ADME, organism-based; details: in vivo, 1.25 h; in short: as §4
Cynomolgus monkey [25] = assay: Uptake in anesthetized cynomolgus monkey medulla after 105.0 mins; assay type: ADME, organism-based, Medulla of organ; details: in vivo, 1.75 h; in short: as §1
Cynomolgus monkey [26] = assay: Ratio of uptake in thalamus to cerebellum of anesthetized cynomolgus monkey after 105 mins; assay type: ADME, organism-based; details: in vivo, 1.75 h; in short: as §2
Cynomolgus monkey [27] = assay: Uptake in anesthetized cynomolgus monkey pons after 45.0 mins; assay type: ADME, organism-based; details: in vivo, 0.75 h; in short: as §4
Cynomolgus monkey [28] = assay: Uptake in anesthetized cynomolgus monkey pons after 55.0 mins; assay type: ADME, organism-based; details: in vivo; in short: as §4
Cynomolgus monkey [29] = assay: Uptake in anesthetized cynomolgus monkey midbrain after 6.5 mins; assay type: ADME, organism-based; details: in vivo; in short: as §1
Cynomolgus monkey [30] = assay: Ratio of uptake in medulla to cerebellum of anesthetized cynomolgus monkey after 85 mins; assay type: ADME, organism-based; details: in vivo; in short: as §2
Cynomolgus monkey [31] = assay: Uptake in anesthetized cynomolgus monkey thalamus after 115.0 mins; assay type: ADME, organism-based; details: in vivo; in short: as §4
Cynomolgus monkey [32] = assay: Ratio of uptake in occipital to cerebellum of anesthetized cynomolgus monkey after 105 mins; assay type: ADME, organism-based; details: in vivo, 1.75 h; in short: as §2
Cynomolgus monkey [33] = assay: Ratio of uptake in frontal to cerebellum of anesthetized cynomolgus monkey after 65 mins; assay type: ADME, organism-based; details: in vivo; in short: as §2
Cynomolgus monkey [34] = assay: Uptake in anesthetized cynomolgus monkey medulla after 4.5 mins; assay type: ADME, organism-based, Medulla of organ; details: in vivo, 0.075 h; in short: as §1
Cynomolgus monkey [35] = assay: Uptake in anesthetized cynomolgus monkey pons after 95.0 mins; assay type: ADME, organism-based; details: in vivo; in short: as §4

**Q.** Which Drug uptake (Cynomolgus monkey [1]) does the source give for `[11CH3]OC(=O)[C@@H]1C2CCC(C[C@@H]1c1cccc(/C=C/Br)c1)N2` (stereo not given in full) here?
**A.** 7.72

**Q.** What about the Drug uptake (Cynomolgus monkey [2]) of the same compound?
**A.** 7.01

**Q.** What about the Ratio (Cynomolgus monkey [3]) of the same compound?
**A.** 0.8

**Q.** What about the Drug uptake (Cynomolgus monkey [4]) of the same compound?
**A.** 0.01

**Q.** What about the Drug uptake (Cynomolgus monkey [5]) of the same compound?
**A.** 4.08

**Q.** What about the Drug uptake (Cynomolgus monkey [6]) of the same compound?
**A.** 7

**Q.** And the Drug uptake (Cynomolgus monkey [7])?
**A.** 5.14

**Q.** And the Drug uptake (Cynomolgus monkey [8])?
**A.** 5.58

**Q.** What about the Ratio (Cynomolgus monkey [9]) of the same compound?
**A.** 1.4

**Q.** And the Drug uptake (Cynomolgus monkey [10])?
**A.** 6.32

**Q.** What about the Drug uptake (Cynomolgus monkey [11]) of the same compound?
**A.** 3.61

**Q.** And the Drug uptake (Cynomolgus monkey [12])?
**A.** 0.65

**Q.** And the Drug uptake (Cynomolgus monkey [13])?
**A.** 5.92

**Q.** What about the Drug uptake (Cynomolgus monkey [14]) of the same compound?
**A.** 0.3

**Q.** What about the Drug uptake (Cynomolgus monkey [15]) of the same compound?
**A.** 1.57

**Q.** And the Drug uptake (Cynomolgus monkey [16])?
**A.** 6.42

**Q.** And the Ratio (Cynomolgus monkey [17])?
**A.** 1.4

**Q.** What about the Drug uptake (Cynomolgus monkey [18]) of the same compound?
**A.** 6.46

**Q.** What about the Ratio (Cynomolgus monkey [19]) of the same compound?
**A.** 1.8

**Q.** What about the Drug uptake (Cynomolgus monkey [20]) of the same compound?
**A.** 5.76

**Q.** What about the Drug uptake (Cynomolgus monkey [21]) of the same compound?
**A.** 0.35

**Q.** And the Drug uptake (Cynomolgus monkey [22])?
**A.** 4.35

**Q.** What about the Drug uptake (Cynomolgus monkey [23]) of the same compound?
**A.** 1.1

**Q.** And the Drug uptake (Cynomolgus monkey [24])?
**A.** 7.45

**Q.** And the Drug uptake (Cynomolgus monkey [25])?
**A.** 6.81

**Q.** And the Ratio (Cynomolgus monkey [26])?
**A.** 1.6

**Q.** What about the Drug uptake (Cynomolgus monkey [27]) of the same compound?
**A.** 6.91

**Q.** What about the Drug uptake (Cynomolgus monkey [28]) of the same compound?
**A.** 7.56

**Q.** What about the Drug uptake (Cynomolgus monkey [29]) of the same compound?
**A.** 4.84

**Q.** What about the Ratio (Cynomolgus monkey [30]) of the same compound?
**A.** 1.6

**Q.** What about the Drug uptake (Cynomolgus monkey [31]) of the same compound?
**A.** 6.26

**Q.** And the Ratio (Cynomolgus monkey [32])?
**A.** 0.9

**Q.** And the Ratio (Cynomolgus monkey [33])?
**A.** 1

**Q.** And the Drug uptake (Cynomolgus monkey [34])?
**A.** 3.57

**Q.** What about the Drug uptake (Cynomolgus monkey [35]) of the same compound?
**A.** 8.08
